# Compound activity from PubChem.
# NTR1 agonist = agonists of human NTR1, primary screen, imaging, U2OS cells, beta-arrestin-GFP, high content; Neurotensin receptor type 1 (Homo sapiens), P30989; NTR1-U2OS beta-arrestin-GFP spot imaging, agonist mode; activation, % at 20 µM; hit rate 0.17% among 330,000;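 active means activation at or above 40% of the spot to cytoplasm intensity ratio, with at least 20 cells analyzed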;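 further: 0% = DMSO without peptide and 100% = 100 nM NTR1 peptide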
# Target sequence (P30989 whole entry, looked up): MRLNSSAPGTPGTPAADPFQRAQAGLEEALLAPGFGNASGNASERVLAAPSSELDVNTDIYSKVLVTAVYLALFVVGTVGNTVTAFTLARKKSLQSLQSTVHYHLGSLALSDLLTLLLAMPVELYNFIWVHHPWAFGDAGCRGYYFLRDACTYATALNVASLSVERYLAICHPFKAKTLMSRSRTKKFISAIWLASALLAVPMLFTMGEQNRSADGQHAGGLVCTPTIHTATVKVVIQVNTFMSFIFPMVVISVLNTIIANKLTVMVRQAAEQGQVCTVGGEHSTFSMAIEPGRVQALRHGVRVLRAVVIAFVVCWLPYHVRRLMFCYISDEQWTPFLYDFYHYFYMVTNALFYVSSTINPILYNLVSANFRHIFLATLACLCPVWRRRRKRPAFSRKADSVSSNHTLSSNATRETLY
# CHO parental Ca = ATP-evoked calcium signal inhibitors, parental CHO, primary screen, counter-screen for OX1R antagonist project, cell-based, fluorescence, Fluo-8 calcium dye; parental CHO-K1, ATP-induced calcium, Fluo-8 fluorescence; inhibition, % at 5.6 µM; hit rate 0.63% among 330,000;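 active means inhibition above that plate's mean sample inhibition plus 3 SD, cut at about 26% in these data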;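 further: 0% = ATP-challenged DMSO wells and 100% = DMSO wells without ATP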
#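 Assay system: untransfected parental CHO cell line. Also added: ATP agonist challenge. Dosing: one dose, 5.6 µM nominal. Measured by: Fluo-8 fluorescence. Read-out: % inhibition. Benchmarks: ATP wells versus no-ATP DMSO wells. Repeats: no replicates.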
# OX1R antag-1 = antagonists of human orexin 1 receptor (OX1R); OX1R-expressing cells, FRET antagonist read-out; inhibition, % at 6.6 µM; hit rate 1.8% among 330,000; AID 485270, 2010; in the data active means inhibition mostly above about 38%, no sharp cut-off; inactive means mostly below about 40%;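 further: 0% = agonist challenge alone and 100% = reference antagonist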
# TAAR1 antagonist = human TAAR1 antagonists, primary screen, Fluo-8 calcium fluorescence, CHO RD-HGA16 cells | AID 624466, 2012 | antagonist | inhibition, % at 3 µM | Trace amine-associated receptor 1 (Homo sapiens), Q96RJ0 | hit rate 1.5% among 360,000;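 active means inhibition above a per-plate cutoff, the mean inhibition of test compounds on that plate plus 3 SD, cut at about 49% in these data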;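 further: 0% = DMSO plus EC80 beta-PEA response and 100% = DMSO alone without agonist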
# Target sequence (Q96RJ0 whole entry, looked up): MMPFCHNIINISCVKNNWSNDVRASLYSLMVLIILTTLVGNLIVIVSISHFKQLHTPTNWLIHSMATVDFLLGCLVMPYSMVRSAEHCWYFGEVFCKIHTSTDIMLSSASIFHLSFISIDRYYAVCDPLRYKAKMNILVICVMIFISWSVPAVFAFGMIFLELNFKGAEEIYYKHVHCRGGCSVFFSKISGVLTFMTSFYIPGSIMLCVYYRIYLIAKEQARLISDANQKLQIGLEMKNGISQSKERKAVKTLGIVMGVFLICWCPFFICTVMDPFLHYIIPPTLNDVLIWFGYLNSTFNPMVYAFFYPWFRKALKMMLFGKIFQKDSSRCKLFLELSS
#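 Material: CHO RD-HGA16 cells bearing hTAAR1; compound dosing: one-point dosing, 3 µM nominal final; schedule: dye loading 75 min at 37 °C, then 30 min room temperature; measured by: calcium fluorescence with Fluo-8; control set: vehicle and agonist controls; replication: n of 1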
# TAAR1 agonist = human TAAR1 agonists, primary screen, Fluo-8 calcium fluorescence, CHO RD-HGA16 cells; hit rate 0.99% among 360,000; activation, % at 3 µM; vehicle wells 0%, saturating PEA agonist 100%; Trace amine-associated receptor 1 (Homo sapiens), Q96RJ0;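 active means activation above the mean activation of all test compounds in the run plus 3 SD, cut at about 38% in these data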
#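 Test system: RD-HGA16 (CHO) cells co-expressing Gα16 and hTAAR1 | Doses: Single dose, 3 µM | Schedule: 17-24 h seeding, 75 min 37 °C dye, 30 min RT | Evaluation: % activation from peak over basal fluorescence ratio, DMSO-to-PEA scaled | Technique: Kinetic Fluo-8 calcium fluorescence | Benchmarks: Low control DMSO, high control PEA (EC100)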
# OX1R antag-2 = OX1R (HCRTR1) antagonists, primary screen, fluorescence, CHO/OX1R cells, Fluo-8 calcium, orexin A; AID 434989, 2010; inhibition, % at 5 µM; Fluo-8 calcium fluorescence; hit rate 0.43% among 330,000; Orexin/Hypocretin receptor type 1 (Homo sapiens), O43613;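 active means inhibition above its plate's threshold, mean inhibition of all tested compounds on the plate plus 3 SD, cut at about 37% in these data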;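 further: 0% = orexin A challenge wells and 100% = SB-334867-A antagonist wells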
# Starred values were filed as active, the others as inactive; x = not tested or not shown; ! = not active in a repeat. Most compounds without a hit are left out; they make up all but 4% or so of the library.
SMILES,NTR1 agonist,CHO parental Ca,OX1R antag-1,TAAR1 antagonist,TAAR1 agonist,OX1R antag-2
Cc1cc(C)c(S(=O)(=O)N2CCCC(C(=O)NC3CC3)C2)c(C)c1 (stereo not given),0.5,-2.7,16.8,-19.4,3.6,2.8
COC(=O)[C@]12C[C@H](CC(=O)NCCCN3CCCC3=O)C(=O)N(CCC3=CCCCC3)C1=C[C@H](COCc1ccccc1)O[C@@H]2C,x,x,x,-31.4,-1.4,x
CCOc1ccc(C(CC(=O)O)NC(=O)c2ccco2)cc1OC (stereo not given),-0.6,3.5,-5.7,-2.6,2.8,-29.2
O=c1ccn2c(n1)OC1CC2OC1COC(c1ccccc1)(c1ccccc1)c1ccccc1 (stereo not given),x,x,x,-25.0,2.4,x
CCOC(=O)c1sc(NC(=O)c2sccc2C)cc1C,5.6,-5.4,42.0*,-11.9,-3.6,-19.4
CCOc1ccc(NC(=O)CN(C)C(=O)c2cc(-c3ccco3)nc3ccccc23)cc1OCC,x,x,x,52.0*,9.8,x
O=C(N/C=C/n1cnc2cc(C(F)(F)F)ccc21)c1ccccc1,-0.1,50.6*,26.1,0.8,-1.1,-50.5
CCNC(=O)C1CCCN(C(=O)c2cccc(C#N)c2)CC1 (stereo not given),x,x,x,-24.4,3.0,x
COc1ccccc1/C=N/NC(=O)c1cc2c(ccc3ccccc32)o1,1.8,-18.2,65.4*,16.4,0.7,-0.5
Cc1ccc(Oc2nc3c(c(=O)n(Cc4ccccc4F)c(=O)n3C)n2C)cc1,6.2,-12.5,1.5,49.7*,20.3,-5.8
O=C(NCc1ccccc1)[C@@H]1CCCN1C(=O)[C@H]1CCCN1C(=O)c1ccccc1,x,x,x,-13.5,-0.1,x
CC(=O)c1cccc(NS(=O)(=O)c2ccc(N/C=C\C(=O)c3ccc(C)cc3)cc2)c1,6.5,46.6*,53.3,19.1,5.6,49.5*
CCN1C(=O)c2cccc3c(N)ccc(c23)C1=O,-2.9,46.3*,18.6,42.2,136.3*,58.5*
O=C(CN1CCCC1c1cccs1)N1CCN(S(=O)(=O)c2cccc(F)c2)CC1 (stereo not given),-1.1,-17.5,10.3,-5.7,-0.4,-2.9
CCOC(=O)C1CCCN(C(=O)Cn2ncc3c([nH]c4ccccc43)c2=O)C1 (stereo not given),-0.1,-12.8,2.8,-13.8,3.6,-5.1
C[C@H](c1ccccc1)N1C[C@@H](COCc2ccccc2)Oc2cccc(N3CCCCC3)c2S1(=O)=O,x,x,x,0.4,5.1,x
Cc1ccc(NC(=O)C2CCN(S(=O)(=O)c3ccc(N4CCCC4=O)cc3)CC2)cc1Cl,0.0,64.4*,11.0,39.0,5.8,31.5
COc1ccc(S(=O)(=O)Cc2ccc(C(=O)N3CCN(c4cccc(C)c4C)CC3)o2)cc1,7.4,48.5*,11.3,33.2,-0.5,7.5
O=C(CSc1nnc2ccc(-c3cccnc3)nn12)Nc1ccccc1,0.6,-11.2,40.0,-9.6,1.1,-14.8
CCOC(=O)c1c(C)[nH]c(C)c1S(=O)(=O)NCc1ccc(OCC)cc1,1.3,-18.1,16.4,4.2,0.0,-23.6
CCc1ccccc1NC(=O)CSc1nc2n[nH]c(C)c2c(=N)n1-c1cccc(OC)c1,7.6,-26.3,46.1*,21.1,4.7,16.0
CNc1snc(C)c1C(=O)OC(C)C(=O)NCc1ccccc1 (stereo not given),-0.4,x,x,-25.5,-0.1,x
O=Cc1ccc([B-](F)(F)F)o1,x,x,x,-4.9,4.8,x
Cc1ccccc1Nc1nc(N)nc(CSc2nc3ccccc3s2)n1,4.5,-33.9,66.6*,-0.6,0.9,1.9
N/C(=N\OC(=O)CCCCCN1C(=O)c2ccccc2C1=O)c1ccccc1,-1.3,-13.1,61.9*,12.1,-3.3,-8.7
SMILES,NTR1 agonist,CHO parental Ca,OX1R antag-1,TAAR1 antagonist,TAAR1 agonist,OX1R antag-2
COc1cccc(/C=C2/NC(=O)NC2=O)c1OCC(=O)Nc1ccccc1,2.6,-2.3,35.9,19.1,2.8,-24.3
CC(C)(C)c1ccc(/C=C/C(=O)Nc2ccncc2)cc1,6.0,0.8,28.9,53.1*,2.9,13.4
COC(C(=O)Nc1ccc(S(=O)(=O)Nc2ccc(F)cc2)cc1)c1ccccc1 (stereo not given),-0.4,8.2,3.5,36.8,56.3*,12.3
N#Cc1ccc(NC(=O)Nc2ccc(Cl)cc2)cc1,7.1,75.3*,100.3*,2.1,32.4,67.8*
COCCN1Cc2cc(C(=O)OC)c3c(c2C1=O)c1cc(OC)ccc1n3S(=O)(=O)c1ccc(C)cc1,x,x,x,-33.3,2.2,x
c1ccc(-c2nc3ccccc3nc2-c2ccc(CN3CCC4(CC3)CNc3ccccc34)cc2)cc1,x,x,x,-0.9,-1.7,x
O=S1(=O)N=C(N/N=C/c2cccs2)c2ccccc21,4.4,-0.3,9.1,3.5,2.0,-9.8
COc1ccc(CN(CCc2ccccc2)Cc2ccccc2)cc1OC,7.4,-50.1,60.1*,12.1,18.4,-40.0
O=C(Cc1ccccc1F)Nc1nc(-c2cccs2)cs1,0.2,-4.3,33.0,35.0,10.2,-6.8
COC(=O)c1ccc(NC(=S)NC(=O)c2c(-c3ccccc3)noc2C)cc1,4.6,-10.5,23.7,0.0,2.9,-18.7
CCc1ccc(C(C)NC(=O)Cn2cnc3c(=O)n(C)c(=O)n(C)c32)cc1 (stereo not given),0.2,-11.4,2.5,1.0,37.5*,-15.4
Cn1c(SCc2cccc(C#N)c2)nc2ccccc2c1=O,1.2,3.2,25.8,20.9,3.2,-9.7
COc1cc(-c2c(C(=O)c3ccccc3)[nH]c(N)c2C(=O)NCCc2c[nH]c3ccccc23)ccc1F,x,x,x,6.8,4.9,x
O=C(Nc1ccc(Cl)c(C(F)(F)F)c1)c1ccncc1,2.5,-11.8,31.7,-24.8,21.0,-6.7
COCc1c(C(=O)NC2CCCCC2)sc2cccc(F)c12,2.5,-33.0,19.5,-19.0,30.9,-28.6
O=C(Nc1ccc(Cl)c(C(F)(F)F)c1)[C@@H]1CC=C[C@@H]2CCN(C3CCCCC3)C(=O)[C@@H]21,1.7,-9.2,10.6,13.5,14.3,0.0
O=C(O)c1cnn2c(C(F)(F)F)cc(-c3ccco3)nc12,1.0,1.5,48.6*,-3.2,2.3,-3.8
O=C(COc1ccc(F)cc1Cl)Nc1cccc(S(=O)(=O)N2CCCC2)c1,0.8,29.5,-1.1,14.0,4.3,46.7*
Clc1ccc(CON/C=N/c2ncnc3sccc23)c(Cl)c1,1.5,23.3,45.4*,24.2,6.4,-9.3
Cc1cc(Br)cn2c(Cc3ccccc3C(F)(F)F)c(-c3ccc(F)cc3)nc12,x,x,x,22.2,4.6,x
